Test results published in ChEMBL document CHEMBL1154865, “Sesquiterpenes and dimeric sesquiterpenoids from Sarcandra glabra” (J Nat Prod, 2010).
pIC50: −log10 of the molar value. The source made the active and inactive calls. The calls are words filed in the database; no cut-off is given here.

Tests used:
Format in all cases: functional, cell-based
Bel-7402 = test: Cytotoxicity against human Bel7402 cells after 72 hrs by SRB assay
How it was run: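 Cell growth read out by SRB (sulforhodamine B) staining, with pseudolaric acid B as the positive control. BEL-7402 is a human hepatocarcinoma line.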

HL-60 = test: Cytotoxicity against human HL60 cells after 72 hrs by MTT assay; conditions: HL-60, 72 h
How it was run: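 HL-60 cell line tested by the MTT method, with pseudolaric acid B run alongside as positive control; activity expressed as IC50 in µM.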

A549 = test: Cytotoxicity against human A549 cells after 72 hrs by SRB assay; conditions: A549, 72 h

Row | Structure (SMILES) | Activity (Bel-7402) | pIC50 (HL-60) | pIC50 (A549) | pIC50 (Bel-7402; Bel-7402, 72 h)
1 | C=C1[C@H]2C[C@H]2[C@]2(C)C[C@@H]3OC(=O)C(C)=C3C[C@]12O | inactive |  |  | 
2 | C/C=C(\C)C(=O)OC[C@]1(O)[C@H]2C[C@H]2[C@]2(C)[C@@H]3C[C@@]4(O)C5=C(C6=C(C)C(=O)O[C@]6(O)[C@H](O)[C@@]5(C)[C@@H]5C[C@@H]54)[C@@]34OC(=O)C(COC(C)=O)=C4C[C@@H]12 | inactive |  |  | 
3 | COC(=O)/C(C)=C1\C(=O)[C@H](O)[C@]2(C)C3=C(C[C@@H]4[C@]5(OC(=O)C6=C5C[C@H]5[C@](O)(COC(=O)/C(C)=C/COC(=O)[C@@H](OC(C)=O)CC(=O)OC6)[C@H]6C[C@H]6[C@]45C)[C@H]31)[C@H]1C[C@H]12 [SARCANDROLIDE C] | inactive | 5.07 | 5.33 | 
4 | C/C=C(\C)C(=O)OC[C@]1(O)[C@H]2C[C@H]2[C@]2(C)[C@@H]3C[C@@]4(O)C5=C(/C(=C(\C)C(=O)OC)C(=O)[C@H](O)[C@@]5(C)[C@@H]5C[C@@H]54)[C@@]34OC(=O)C(COC(C)=O)=C4C[C@@H]12 | inactive |  |  | 
5 | COC(=O)/C(C)=C1\C(=O)[C@H](O)[C@]2(C)C3=C(C[C@@H]4[C@]5(OC(=O)C(CO)=C5C[C@H]5[C@](O)(COC(=O)/C(C)=C/CO)[C@H]6C[C@H]6[C@]45C)[C@H]31)[C@H]1C[C@H]12 [SARCANDROLIDE B] | inactive | 5.08 |  | 
6 | COC(=O)C1=CC[C@@]23CC[C@@H]([C@@](C)(/C=C/C=C(\C)C(=O)O)OC2=O)[C@@]3(OC(C)=O)CC1 [PSEUDOLARIC ACID B] |  | 5.38 | 5.80 | 5.89
7 | CC1=CC[C@@H](O)[C@]2(C)C[C@@H]3OC(=O)C(C)=C3C[C@@H]12 | inactive |  |  | 
8 | C/C=C(\C)C(=O)OC[C@]1(O)[C@H]2C[C@H]2[C@]2(C)[C@@H]3CC4=C5[C@H](/C(=C(\C)C(=O)OC)C(=O)[C@H](O)[C@@]5(C)[C@@H]5C[C@H]45)[C@@]34OC(=O)C(C)=C4C[C@@H]12 [SARCANDROLIDE A] | inactive | 5.51 | 5.14 | 
